The test system of data set [1] is MRC5. In words: In Vitro cytotoxicity on MRC-5 cells. The class given is functional. Particulars: Homo sapiens. The procedure, abridged:
(§1)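 MRC-5 human diploid embryonic lung cells seeded at 5 000/well, washed after 24 h, then given 2-fold drug dilutions (25, 12.5, 6.25, 3.13 µM) in RPMI + 5% FCS, final DMSO below 0.5%. Incubated 7 days at 37 °C, 5% CO2. MTT colorimetric read-out, scored as % reduction of absorbance at 540 nm versus untreated controls.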

For data set [2], the system named is Leishmania infantum. The experiment in a line: (§2) In Vitro evaluation for the percentage of activity towards Leishmania infantum at 3.13 uM Concentration; Toxic upon mouse primary peritoneal macrophages. It is filed as functional, organism-based. The procedure, abridged:
(§3)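 Starch-stimulated mouse peritoneal macrophages, 30 000/well, infected after 24 h with spleen-derived L. infantum amastigotes (10:1) together with 2-fold drug dilutions (12.5–1.56 µM). Incubated 7 days at 37 °C, 5% CO2. Wright-stained slides scored microscopically as % reduction of total parasite load or of infected macrophages. Uninfected treated cultures judged microscopically for macrophage toxicity.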

For data set [3], the system named is Leishmania infantum. In words: Percentage of activity against Leishmania infantum at 6.25 uM; Toxic upon mouse primary peritoneal macrophages. The class given is functional, organism-based. The procedure, abridged: as §3
For data set [4], the system named is Leishmania infantum. The experiment in a line: (§4) In Vitro evaluation for the percentage of activity towards Leishmania infantum at 1.56 uM Concentration; Toxic upon mouse primary peritoneal macrophages. It is filed as functional, organism-based. The procedure, abridged: as §3
For data set [5], the system named is Leishmania infantum. The experiment in a line: Percentage of activity against Leishmania infantum at 12.5 uM Concentration; Toxic upon mouse primary peritoneal macrophages. The class given is functional, organism-based. The procedure, abridged:
as §3

Data set [6] deals with MRC5. In words: Cytotoxicity on MRC-5 cells at 12.5 uM. The class given is functional. The note with it: Homo sapiens. The procedure, abridged:
as §1

Data set [7] concerns MRC5. The experiment in a line: Cytotoxicity on MRC-5 cells at 25 uM. The class given is functional. The note with it: Homo sapiens. The procedure, abridged: as §1
Data set [8] relates to MRC5. The experiment in a line: Cytotoxicity on MRC-5 cells at 3.13 uM. The class given is functional. The note with it: Homo sapiens. The procedure, abridged:
as §1

Data set [9] has as its system MRC5. In words: Cytotoxicity on MRC-5 cells at 6.25 uM. Particulars: Homo sapiens. It is filed as functional. The procedure, abridged: as §1
Data set [10] concerns Plasmodium falciparum. The experiment in a line: In vitro sensitivity for Plasmodium falciparum FcB1R. The class given is functional, organism-based. The procedure, abridged:
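Asynchronous P. falciparum cultures in human erythrocytes (0.5% parasitemia, 1% haematocrit) exposed to serially diluted drug for 24 h at 37 °C. [3H]hypoxanthine (0.5 µCi/well) then added for a further 24 h. Uptake compared with drug-free controls on the same plate. IC50 taken from the concentration–response curve, averaged over independent experiments. DMSO ≤0.1%.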

In data set [11] the test system is Trypanosoma cruzi. The experiment in a line: In Vitro evaluation for the percentage of activity towards Trypanosoma cruzi at 1.56 uM Concentration; Toxic upon mouse primary peritoneal macrophages. The class given is functional. The procedure, abridged: (§5)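 Mouse peritoneal macrophages, 30 000/well, infected after 24 h with about 100 000 T. cruzi trypomastigotes per well plus 2-fold drug dilutions (12.5–1.56 µM). Incubated 4 days at 37 °C, 5% CO2. Methanol-fixed, Giemsa-stained and scored microscopically as % reduction of total parasite load (free trypomastigotes plus intracellular amastigotes) versus untreated controls.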

Data set [12] concerns Trypanosoma cruzi. In words: Percentage of activity against Trypanosoma cruzi at 12.5 uM; Toxic upon mouse primary peritoneal macrophages. The class given is functional, organism-based. The procedure, abridged: as §5
In data set [13] the test system is Trypanosoma cruzi. In words: (§6) In Vitro evaluation for the percentage of activity towards Trypanosoma cruzi at 3.13 uM Concentration; Toxic upon mouse primary peritoneal macrophages. It is filed as functional, organism-based. The procedure, abridged: as §5
For data set [14], the system named is Trypanosoma cruzi. The experiment in a line: (§7) In Vitro evaluation for the percentage of activity towards Trypanosoma cruzi at 6.25 uM Concentration; Toxic upon mouse primary peritoneal macrophages. It is filed as functional, organism-based. The procedure, abridged: as §5
For data set [15], the system named is Trypanosoma brucei. The experiment in a line: Percentage of activity against Trypanosoma brucei at 6.25 uM. The class given is functional. In short, it runs like this: (§8)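 Bloodstream-form T. brucei in HMI-9 medium, 10 000 parasites/well, exposed to 12.5, 6.25, 3.13 and 1.56 µM drug for 4 days. Read-out is % inhibition of parasite multiplication. Macrophage toxicity judged on mouse primary peritoneal macrophages.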

The subject of data set [16] is Trypanosoma brucei. In words: Percentage of activity against Trypanosoma brucei at 12.5 uM. The class given is functional. The procedure, abridged: as §8
In data set [17] the test system is Trypanosoma brucei. In words: Percentage of activity against Trypanosoma brucei at 1.56 uM. The class given is functional. The procedure, abridged:
as §8

Data set [18] deals with Trypanosoma brucei. In words: Percentage of activity against Trypanosoma brucei at 3.13 uM. It is filed as functional. The procedure, abridged:
as §8

The subject of data set [19] is Leishmania infantum. The description is as §2. The class given is organism-based. In short, it runs like this: as §3
The test system of data set [20] is Leishmania infantum. The experiment in a line: In Vitro evaluation for the percentage of activity towards Leishmania infantum 6.25 uM Concentration; Toxic upon mouse primary peritoneal macrophages. It is filed as organism-based. The procedure, abridged: as §3
Data set [21] deals with Leishmania infantum. The description is as §4. It is filed as organism-based. The procedure, abridged:
as §3

Data set [22] concerns Leishmania infantum. The experiment in a line: In Vitro evaluation for the percentage of activity towards Leishmania infantum at 12.5 uM Concentration; Toxic upon mouse primary peritoneal macrophages. The class given is organism-based. The procedure, abridged: as §3
In data set [23] the test system is Trypanosoma cruzi. The experiment in a line: In Vitro evaluation for the percentage of activity towards Trypanosoma cruzi at 12.5 uM Concentration; Toxic upon mouse primary peritoneal macrophages. It is filed as organism-based. The procedure, abridged: as §5
For data set [24], the system named is Trypanosoma cruzi. Described as §6. It is filed as ADME, organism-based. The procedure, abridged:
as §5

The subject of data set [25] is Trypanosoma cruzi. The data set is described as §7. The class given is ADME, organism-based. In short, it runs like this: as §5
The subject of data set [26] is Trypanosoma brucei. The experiment in a line: In Vitro inhibition concentration against Trypomastigote form of Trypanosoma brucei. It is filed as functional, organism-based. In short, it runs like this: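 Bloodstream-form trypomastigotes were grown in HMI-9 medium. 10 000 parasites per well were incubated with drug at 12.5, 6.25, 3.13 and 1.56 µM for 4 days, and parasite multiplication was assessed.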

The test system of data set [27] is Leishmania infantum. In words: Percentage of activity against Leishmania infantum at 1.56 uM. It is filed as functional. In short, it runs like this: as §3
Data set [28] has as its system Leishmania infantum. The experiment in a line: Percentage of activity against Leishmania infantum at 3.13 uM. The class given is functional. In short, it runs like this:
as §3

Data set [29] relates to Plasmodium falciparum. In words: Parasite growth inhibition against Plasmodium falciparum W2. It is filed as functional, organism-based. In short, it runs like this: (§9)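 Asynchronous cultures of each strain on human erythrocytes (0.5% parasitemia, 1% final hematocrit) were exposed to serially diluted drug for 24 h at 37 °C. Then 0.5 µCi [3H]hypoxanthine per well was added for 24 h. Incorporation was compared with a drug-free control on the same plate. IC50 was taken from the concentration-response curve as the mean of several independent experiments. DMSO was at most 0.1%.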

The test system of data set [30] is Plasmodium falciparum. The experiment in a line: Parasite growth inhibition against Plasmodium falciparum F32A. The class given is functional, organism-based. In short, it runs like this:
as §9

The subject of data set [31] is Plasmodium falciparum. The experiment in a line: Parasite growth inhibition against Plasmodium falciparum FCM29. The class given is functional, organism-based. In short, it runs like this: as §9
Data set [32] relates to Plasmodium falciparum. In words: Parasite growth inhibition against Plasmodium falciparum FCR3. The class given is functional, organism-based. The procedure, abridged: as §9
In data set [33] the test system is Plasmodium falciparum. In words: Parasite growth inhibition against Plasmodium falciparum GP1. It is filed as functional, organism-based. In short, it runs like this: as §9
Data set [34] concerns Plasmodium falciparum. In words: Growth inhibition against chloroquine-resistant Plasmodium falciparum K1. It is filed as functional, organism-based. The procedure, abridged: as §9
Data set [35] relates to Trypanosoma cruzi. In words: Percentage of activity against Trypanosoma cruzi at 1.56 uM. It is filed as functional. The procedure, abridged: as §5
Data set [36] has as its system Trypanosoma cruzi. The experiment in a line: Percentage of activity against Trypanosoma cruzi at 3.13 uM. The class given is functional. The procedure, abridged: as §5
The test system of data set [37] is Plasmodium falciparum. In words: Growth inhibition of chloroquine-sensitive Plasmodium falciparum 3D7.

One may read the CC50 as the concentration giving 50% cytotoxicity. The low end stands for greater toxicity to the cells, the high end for lower toxicity to the cells. In turn, `O=C(Cn1ccnc1[N+](=O)[O-])NCc1ccccc1` [BENZNIDAZOLE] yielded a CC50 in [1] above 50000 nM.

What is called IC50 is the concentration that inhibits the measured activity by half. As to `COc1ccc2nc3cc(Cl)ccc3c(NCCNCCNc3c4ccc(Cl)cc4nc4ccc(OC)cc34)c2c1`, the Cytotoxicity result in data set [2], in data set [3], in data set [4], in data set [5], in data set [11] and in [12] was “Toxic” each time. For the same compound, the Cytotoxicity result in data set [13] and in data set [14] was “Toxic” throughout. This compound had a cytotoxicity at 12.5 µM in data set [6] of 100%. The same compound showed a cytotoxicity at 25 µM in data set [7] of 100%. Moreover, in data set [8], the cytotoxicity at 3.13 µM came out at 100%. Further, the cytotoxicity at 6.25 µM in [9] turned out to be 100%. In [10], this compound gave an IC50 of 63 nM. Besides, the “Inhibition of parasite multiplication” value in data set [15] and in data set [16] was 100% each time. For the same compound, the “Percent inhibition of parasite multiplication” value (“Percent inhibition” below) in data set [17] turned out to be 100%. The compound further registered a Parasite growth inhibition in [18] of 100%.

In the case of `COc1ccc2nc3cc(Cl)ccc3c(NCCCN(CCCNc3c4ccc(Cl)cc4nc4ccc(OC)cc34)C(=O)CCC(N)=O)c2c1`, the Cytotoxicity entry in [19] is “Toxic”; in data set [20], “Toxic”; in [21], “Toxic”; in data set [22], “Toxic”; in data set [11], 95%; in [23] it was “Toxic”. The Cytotoxicity result in data set [24] and in [25] was “Toxic” each time. Besides, the cytotoxicity at 12.5 µM in [6] worked out at 100%. This compound also gave a cytotoxicity at 25 µM in [7] of 100%. Moreover, the cytotoxicity at 3.13 µM in data set [8] came to 100%. In data set [9], this compound displayed a cytotoxicity at 6.25 µM of 100%. The compound further gave an IC50 in data set [10] of 40 nM. The “Inhibition of parasite multiplication” value in [15] and in data set [16] was 100% in each case. Moreover, in data set [17], the “Percent inhibition” value is 100%. In data set [18], this compound came in with a Parasite growth inhibition of 100%.

`Nc1nc(N)nc(Nc2ccc([As]3SCC(CO)S3)cc2)n1` (stereo not given) [MELARSOPROL] registered a 50% cytotoxic concentration (CC50) in data set [1] of 12500 nM. Moreover, half-maximal inhibition in data set [26] (IC50) required 200 nM.

As to `COc1ccc2nc3cc(Cl)ccc3c(NCCCN(CCCNc3c4ccc(Cl)cc4nc4ccc(OC)cc34)C(=O)C(CC(C)C)NC(=O)OC(C)(C)C)c2c1` (stereo not given), the Cytotoxicity result in data set [3], in [5], in data set [12] and in [14] was “Toxic” in each case. In addition, the “Antileishmanial activity (% reduction of parasite load)” value in [27] came out at 90%. The “Percent antileishmanial activity (reduction of parasite load)” value in data set [28] came to 95%. This compound showed a cytotoxicity at 12.5 µM in [6] of 49%. In data set [7], this compound yielded a cytotoxicity at 25 µM of 55%. This compound also had a cytotoxicity at 3.13 µM in data set [8] of 42%. The same compound displayed a cytotoxicity at 6.25 µM in data set [9] of 47%. In addition, the IC50 in data set [29] was found to be 15 nM; in [30], 52 nM; in data set [31] it was 13 nM; in data set [32], 17 nM; in data set [10], 27 nM; in data set [33], 63 nM. For the same compound, the figures for the concentration for half-maximal inhibition (IC50) in data set [34] and in data set [37] were 14 nM and 48 nM, respectively. In [35], this compound had a Parasite load reduction of 40%. In addition, the “Reduction of T. cruzi parasite load” value in [36] is reported as 80%. Also, in data set [15], the “Inhibition of parasite multiplication” value is reported as 100%. Moreover, the “Percent inhibition” value in data set [17] came out at 100%. In addition, the Parasite growth inhibition in data set [18] is recorded as 100%.

The values above are taken from ChEMBL document CHEMBL1133105, “Antimalarial, antitrypanosomal, and antileishmanial activities and cytotoxicity of bis(9-amino-6-chloro-2-methoxyacridines): influence of the linker” (J Med Chem, 2000).
